Laboratory results as given in PMC9710334 (BMJ Open Gastroenterology, 2022).
Entries after “also recorded” stand apart in the source; their conditions may differ.

Experiments:
[1] = tested on: liver fibrosis in patients with advanced PBC; experiment: Paired liver biopsy histology; format: in vivo, human
How it was run: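 Paired liver biopsies were taken at screening (baseline) and within 2 weeks of the final dose of the 12-cycle iv regimen (280 or 380 mg/m2/4 hours, twice weekly). Sections were stained with Masson's trichrome, H&E and Sirius red. Three independent central pathologists scored the slides blinded, using Knodell and Ishak modified HAI for grade and fibrosis stage. Analysis was descriptive.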

[2] = tested on: patients with advanced PBC; experiment: Serum liver function parameters during OP-724 administration; format: in vivo, human
[3] = tested on: patients with liver cirrhosis induced by hepatitis B or C virus; conditions: cited from earlier work
liver fibrosis models = conditions: cited from earlier work
[4] = tested on: P300/β-catenin signalling; conditions: ref 20 23; cited from earlier work
CBP/β-catenin = conditions: cited from earlier work
[5] = patient P101-02, 12 weeks, baseline 2
[6] = patient P101-04, 12 weeks, baseline 1
[7] = patient P101-07, 12 weeks, baseline 2
[8] = patient P101-07, 12 weeks, baseline 3
[9] = patient P101-08, 12 weeks, baseline 3

## C[C@H]1[C@H]2N(C(=O)CN(C)N2C(=O)NCc2ccccc2)[C@@H](Cc2ccc(OP(=O)(O)O)cc2)C(=O)N1Cc1cccc2cccnc12 [OP-724]
[1]; paired biopsies, baseline vs 12 weeks, 2/5 patients
  patients with a decrease in the fibrosis stage by 1 or more: 40%
[1]; paired biopsies, baseline vs 12 weeks, 3/5 patients
  patients with a decrease (improvement) in the mHAI score: 60%
[1]; paired biopsies, baseline vs 12 weeks, three of five patients
  patients with a decrease in the CPA: 60%
[1]; patient P101-01, 12 weeks, baseline 0
  Modified HAI score: Confluent necrosis: 0
[1]; patient P101-01, 12 weeks, baseline 1
  Modified HAI score: Lobular inflammation: 1
[1]; patient P101-01, 12 weeks, baseline 2
  Modified HAI score: Interface hepatitis: 2
[1]; patient P101-01, 12 weeks, baseline 3
  Modified HAI score: Portal inflammation: 3
[1]; patient P101-01, 12 weeks, baseline 4
  Modified HAI score: Stage: 3
[1]; patient P101-01, 12 weeks, baseline 6
  Modified HAI score: HAI score: 6
[1]; patient P101-01, 12 weeks, baseline 7.8010627
  Collagen proportional area, Sirius red positive area: 2.739%
[1]; patient P101-02, 12 weeks, baseline 0
  Modified HAI score: Confluent necrosis: 0
[1]; [5]
  Modified HAI score: Interface hepatitis: 1
  Modified HAI score: Lobular inflammation: 1
  Modified HAI score: Portal inflammation: 1
[1]; patient P101-02, 12 weeks, baseline 4.9477138
  Collagen proportional area, Sirius red positive area: 3.714%
[1]; patient P101-02, 12 weeks, baseline 5
  Modified HAI score: Stage: 5
[1]; patient P101-02, 12 weeks, baseline 6
  Modified HAI score: HAI score: 3
[1]; patient P101-04, 12 weeks, baseline 0
  Modified HAI score: Confluent necrosis: 1
[1]; [6]
  Modified HAI score: Lobular inflammation: 2
  Modified HAI score: Portal inflammation: 3
[1]; patient P101-04, 12 weeks, baseline 2
  Modified HAI score: Interface hepatitis: 3
[1]; patient P101-04, 12 weeks, baseline 3
  Modified HAI score: Stage: 5
[1]; patient P101-04, 12 weeks, baseline 4
  Modified HAI score: HAI score: 9
[1]; patient P101-04, 12 weeks, baseline 6.8891091
  Collagen proportional area, Sirius red positive area: 7.584%
[1]; [7]
  Modified HAI score: Confluent necrosis: 0
  Modified HAI score: Interface hepatitis: 2
[1]; [8]
  Modified HAI score: Lobular inflammation: 2
  Modified HAI score: Portal inflammation: 2
  Modified HAI score: Stage: 3
[1]; patient P101-07, 12 weeks, baseline 3.8731926
  Collagen proportional area, Sirius red positive area: 3.646%
[1]; patient P101-07, 12 weeks, baseline 10
  Modified HAI score: HAI score: 6
[1]; [9]
  Modified HAI score: Confluent necrosis: 0
  Modified HAI score: Lobular inflammation: 3
  Modified HAI score: Portal inflammation: 2
[1]; patient P101-08, 12 weeks, baseline 4
  Modified HAI score: Interface hepatitis: 1
[1]; patient P101-08, 12 weeks, baseline 5
  Modified HAI score: Stage: 2
[1]; patient P101-08, 12 weeks, baseline 7.7587483
  Collagen proportional area, Sirius red positive area: 3.484%
[1]; patient P101-08, 12 weeks, baseline 13
  Modified HAI score: HAI score: 6
[1]; patients P101-01 and P101-08, after OP-724 administration
  septal thickness in liver parenchyma, Masson's trichrome staining: reduction in septal thickness
[2]; 5, 9, 12 and 16 weeks vs baseline
  serum ALP and GGT levels: did not show a tendency to decrease
[2]; 12 weeks, of five patients with baseline and 12-week data
  patients whose abnormally high baseline total bile acid values decreased: four
[2]; during OP-724 administration, no significant difference
  serum total bile acid level: downward trend; also recorded: tendency to decrease
[2]; this study
  increase in the albumin level: this tendency was not observed
[3]; one patient at level 3 (380 mg/m^2/4 hours), PRI-724-2101 study ref 25
  liver dysfunction reported as SAE: severe liver dysfunction
[3]; phase 1 or 1/2a clinical trials ref 24 25
  harmful effects in humans: does not have harmful effects in humans
[3]; previous clinical trials ref 24 25
  albumin level: increase in the albumin level
Liver fibrosis models
  antifibrotic effect: exerts antifibrotic effects
[4]
  inhibition of P300/β-catenin signalling: does not inhibit
CBP/β-catenin
  inhibition of the interaction between CBP and β-catenin: selectively inhibits
